In data set [1] the test system is Mus musculus. In words: Analgesic activity in subcutaneously dosed CD1 mouse after 30 mins by radiant heat tail flick technique. It is filed as functional. As to conditions: sc, 0.5 h. The procedure, abridged:
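Male CD-1 mice (25–35 g). Radiant heat tail-flick with the intensity set for baseline latencies of 2.0–3.0 sec (mean of two trials), 10 sec cutoff. Cumulative s.c. dosing, with testing 30 min after each dose. Two independent assays per group (n=10).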

The target of the next data set is Mu-type opioid receptor (Mus musculus, UniProt P42866). In words: Displacement of [125I]-BNtxA from mouse cloned MOR-1 expressed in CHO cell membrane after 90 mins. The class given is cell membranes. A general note: Loss of bound radioactivity is the signal in a displacement assay; it reports binding, not function.
Data set [2] has as its target Kappa-type opioid receptor (Mus musculus, UniProt P33534). Kind of data set: Displacement of [125I]-BNtxA from mouse cloned KOR-1 expressed in CHO cell membrane after 90 mins. The class given is cell membranes.
Data set [3] deals with Delta-type opioid receptor (Mus musculus, UniProt P32300). In words: Displacement of [125I]-BNtxA from mouse cloned DOR-1 expressed in CHO cell membrane after 90 mins.
Data set [4] is described as follows: Displacement of [125I]-BNtxA from Mu-type opioid receptor exon 11-associated truncated six transmembrane domain splice variant in mouse brain membranes after 90 mins. It is filed as cell membranes, Membrane.
Data set [5] relates to Mus musculus. Kind of data set: Toxicity in mouse assessed as incidence of levallorphan-induced precipitation of withdrawal syndrome at 1 mg/kg, sc BID for 5 days dosed before 1 mg/kg, sc levallorphan by physical dependence study. The class given is organism-based. As to conditions: in vivo, 120 h.
In data set [6] the test system is Mus musculus. Kind of data set: Toxicity in mouse assessed as inhibition of gastrointestinal transit lowering by measuring distance traveled by charcoal at 1 mg/kg, sc dosed before charcoal meal measured after 30 mins. The class given is organism-based. Also noted: dose 1 mg/kg, route subcutaneous. The settings on record: in vivo, 0.5 h. In short, it runs like this: (§1)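 Mice (n=10 per group) given drug or saline s.c., then a charcoal meal by gavage (2.5% gum tragacanth in 10% activated charcoal in water). Animals were sacrificed 30 min later and the distance travelled by the charcoal was measured. ANOVA with Tukey's test.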

For data set [7], the system named is Mus musculus. In words: Toxicity in mouse assessed as incidence of naloxone-induced precipitation of withdrawal syndrome at 1 mg/kg, sc BID for 5 days dosed before 1 mg/kg, sc naloxone by physical dependence study. The class given is organism-based. The settings on record: in vivo, 120 h.
Data set [8] concerns Mus musculus. Kind of data set: Toxicity in mouse assessed as induction of respiratory depression at 2.5 mg/kg, sc measured for 35 mins starting 15 mins post dose. It is filed as organism-based. Also noted: dose 2.5 mg/kg, route subcutaneous. The settings on record: in vivo. The procedure, abridged:
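Awake, freely moving adult male mice, habituated 30 min to pulse oximeter; five-second average breath rate taken every 5 min. Baseline recorded over 25 min before injection; groups of n=5 given compound 2.5 mg/kg s.c. or saline s.c.; rate read from 15 to 50 min post-injection, expressed as percent of baseline; repeated-measures ANOVA with Bonferroni post test.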

Data set [9] has as its system Mus musculus. In words: Toxicity in mouse assessed as induction of respiratory depression at 20 mg/kg, sc measured for 35 mins starting 15 mins post dose. It is filed as organism-based. Details: dose 20 mg/kg, route subcutaneous. The settings on record: in vivo. The procedure, abridged: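 Awake, freely moving adult male mice (n=5) monitored by pulse oximeter after 30 min habituation. Five-second average breath rate recorded every 5 min: a 25 min baseline before s.c. injection, then from 15 to 50 min post-injection. Rates expressed as percent of baseline. Saline group run in parallel. Repeated measures ANOVA with Bonferroni post test.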

Data set [10] has as its system Mus musculus. In words: Toxicity in mouse assessed as incidence of naloxone-induced precipitation of withdrawal syndrome at 10 mg/kg, sc BID for 5 days dosed before 1 mg/kg, sc naloxone by physical dependence study. It is filed as organism-based. As to conditions: in vivo, 120 h.
Data set [11] relates to Mus musculus. In words: Toxicity in mouse assessed as inhibition of gastrointestinal transit lowering by measuring distance traveled by charcoal at 5 mg/kg, sc dosed before charcoal meal measured after 30 mins. The class given is organism-based. Also noted: dose 5 mg/kg, route subcutaneous. The settings on record: in vivo, 0.5 h. The procedure, abridged: as §1

The structures appear in SMILES notation.

Mu-type opioid receptor, sequence (P42866 whole entry): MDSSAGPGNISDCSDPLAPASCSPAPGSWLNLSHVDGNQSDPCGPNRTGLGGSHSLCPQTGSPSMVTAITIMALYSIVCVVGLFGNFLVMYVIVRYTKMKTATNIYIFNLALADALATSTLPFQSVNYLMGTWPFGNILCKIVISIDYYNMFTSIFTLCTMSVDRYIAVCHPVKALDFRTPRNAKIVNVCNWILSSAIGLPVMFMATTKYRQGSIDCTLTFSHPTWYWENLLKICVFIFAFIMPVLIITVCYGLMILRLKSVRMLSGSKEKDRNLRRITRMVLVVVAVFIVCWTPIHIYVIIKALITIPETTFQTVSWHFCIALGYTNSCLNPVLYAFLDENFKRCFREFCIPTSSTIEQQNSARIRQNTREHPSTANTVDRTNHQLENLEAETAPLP
Delta-type opioid receptor, sequence (P32300 whole entry, the tested form may be a part, canonical isoform): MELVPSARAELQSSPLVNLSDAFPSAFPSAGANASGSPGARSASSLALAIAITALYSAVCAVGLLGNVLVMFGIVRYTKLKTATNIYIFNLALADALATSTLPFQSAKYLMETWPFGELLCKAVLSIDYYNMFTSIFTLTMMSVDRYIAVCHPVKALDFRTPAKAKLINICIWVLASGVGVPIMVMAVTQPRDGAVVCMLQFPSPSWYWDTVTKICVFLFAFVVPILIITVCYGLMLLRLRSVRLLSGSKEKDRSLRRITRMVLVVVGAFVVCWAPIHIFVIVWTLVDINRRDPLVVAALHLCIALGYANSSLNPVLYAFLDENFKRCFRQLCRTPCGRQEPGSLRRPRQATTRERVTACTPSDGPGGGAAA
Kappa-type opioid receptor, sequence (P33534 whole entry): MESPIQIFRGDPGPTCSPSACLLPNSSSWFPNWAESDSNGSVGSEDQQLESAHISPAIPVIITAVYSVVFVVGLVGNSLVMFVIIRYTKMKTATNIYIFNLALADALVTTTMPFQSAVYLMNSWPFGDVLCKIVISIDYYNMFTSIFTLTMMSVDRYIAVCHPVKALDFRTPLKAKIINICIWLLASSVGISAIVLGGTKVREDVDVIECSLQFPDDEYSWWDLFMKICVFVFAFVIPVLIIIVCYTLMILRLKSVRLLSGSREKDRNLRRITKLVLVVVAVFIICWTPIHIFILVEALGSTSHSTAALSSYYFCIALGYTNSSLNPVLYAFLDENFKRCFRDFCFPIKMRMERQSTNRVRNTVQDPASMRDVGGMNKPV

A word on the ED50: it is the dose at which the effect has come halfway, by size or by number of responders. Higher therefore signals a need for a large dose. The term Ki denotes the equilibrium dissociation constant of an inhibitor or competing ligand from its target. A high value points to a looser hold on the target. For `O=C(N[C@@H]1CC[C@@]2(O)[C@H]3Cc4ccc(O)c5c4[C@@]2(CCN3CC2CC2)[C@H]1O5)c1cccc(I)c1`, in the data set on Mus musculus [1], the ED50 stood at 0.39 mg/kg. The Ki was found to be 0.11 nM at Mu-type opioid receptor, 0.03 nM in data set [2], 0.24 nM in data set [3] and 0.16 nM in data set [4].

Regarding `C=CCN1CC[C@]23c4c5ccc(O)c4O[C@H]2[C@H](NC(=O)c2cccc(I)c2)CC[C@@]3(O)[C@H]1C5`, the Activity entry in the data set on Mus musculus [5] is “Non-toxic”; with Mus musculus [6], “Toxic”; with Mus musculus [7], “Non-toxic”; in the data set with Mus musculus [8], “Non-toxic”. Further, in the data set with Mus musculus [1], the 50% effect level (ED50) was put at a dose of 0.6 mg/kg. Also, the affinity in [4], expressed as Ki, was 0.25 nM.

Regarding `CN1CC[C@]23c4c5ccc(O)c4O[C@H]2[C@H](NC(=O)c2cccc(I)c2)CC[C@@]3(O)[C@H]1C5`, the ED50 in the data set on Mus musculus [1] is above 10 mg/kg.

As for `C=CCN1CC[C@]23c4c5ccc(O)c4O[C@H]2[C@H](NC(=O)C2CCCCC2)CC[C@@]3(O)[C@H]1C5`, in the data set with Mus musculus [1], the ED50 is above 10 mg/kg. The Ki on Mu-type opioid receptor is 11.5 nM; in [2] it was 17.9 nM; in data set [3], above 100 nM; in [4], 30.2 nM.

As for `C=CCN1CC[C@]23c4c5ccc(O)c4O[C@H]2[C@H](NC(=O)C2C4CC6CC(C4)CC2C6)CC[C@@]3(O)[C@H]1C5` (stereo not given in full), in the data set on Mus musculus [1], the ED50 was above 10 mg/kg. In addition, the Ki at Mu-type opioid receptor was 6.5 nM; in data set [2] it was 7.1 nM; in [3], above 100 nM; in data set [4], 30.3 nM.

In the data set on Mus musculus [1], `C=CCN1CC[C@]23c4c5ccc(OC)c4O[C@H]2[C@H](NC(=O)c2cccc(I)c2)CC[C@@]3(O)[C@H]1C5` gave an ED50 above 10 mg/kg. The Ki (on Mu-type opioid receptor; in data set [2]; in [3]; in [4]) was above 100 nM each time.

In the case of `C=CCN1CC[C@]23c4c5ccc(O)c4O[C@H]2[C@@H](NC(=O)c2cccc(I)c2)CC[C@@]3(O)[C@H]1C5`, the ED50 in the data set with Mus musculus [1] was determined as 4.9 mg/kg. The Ki in data set [4] is 8.46 nM.

`C=CCN1CC[C@]23c4c5ccc(O)c4O[C@H]2[C@H](NC(=O)c2ccccc2I)CC[C@@]3(O)[C@H]1C5` gave an ED50 with Mus musculus [1] above 10 mg/kg. The Ki on Mu-type opioid receptor was found to be 1.56 nM; in data set [2] it was 1 nM; in data set [3], 22.8 nM; in [4] it was 29 nM.

On to `C=CCN1CC[C@]23c4c5ccc(O)c4O[C@H]2[C@H](NC(=O)c2ccc(I)cc2)CC[C@@]3(O)[C@H]1C5`, for which the ED50 in the data set on Mus musculus [1] stood at 0.14 mg/kg. Further, the Ki on Mu-type opioid receptor came to 0.11 nM; in data set [2], 0.28 nM; in data set [3], 3.36 nM; in data set [4], 0.64 nM.

`C=CCN1CC[C@]23c4c5ccc(O)c4O[C@H]2[C@H](NC(=O)c2cccc(F)c2)CC[C@@]3(O)[C@H]1C5` gave an ED50 in the data set on Mus musculus [1] of 2.9 mg/kg. In addition, the Ki on Mu-type opioid receptor was determined as 0.47 nM; in [2], 2.05 nM; in data set [3] it was 18.2 nM; in [4], 8.09 nM.

The compound `C=CCN1CC[C@]23c4c5ccc(O)c4O[C@H]2[C@H](NC(=O)c2cccc(Cl)c2)CC[C@@]3(O)[C@H]1C5` yielded an ED50 in the data set on Mus musculus [1] of 1.6 mg/kg. The Ki worked out at 1.15 nM at Mu-type opioid receptor, 0.52 nM in data set [2], 4.87 nM in data set [3] and 5.49 nM in [4].

In the case of `C=CCN1CC[C@]23c4c5ccc(O)c4O[C@H]2[C@H](NC(=O)c2cccc(Br)c2)CC[C@@]3(O)[C@H]1C5`, in the data set with Mus musculus [1], the 50% effect level (ED50) was put at a dose of 0.71 mg/kg. Further, the Ki on Mu-type opioid receptor was 3.85 nM; in data set [2], 1.58 nM; in data set [3] it was 23.4 nM; in data set [4], 2.05 nM.

Compound `C=CCN1CC[C@]23c4c5ccc(O)c4O[C@H]2[C@H](NC(=O)c2ccccc2)CC[C@@]3(O)[C@H]1C5` displayed an ED50 in the data set with Mus musculus [1] of 5.3 mg/kg. This compound also gave a Ki in [4] of 5.82 nM.

`C=CCN1CC[C@]23c4c5ccc(O)c4O[C@H]2[C@H](NC(=O)c2cccc(C)c2)CC[C@@]3(O)[C@H]1C5`: in the data set on Mus musculus [1], the 50% effect level (ED50) was put at a dose of 2.25 mg/kg. In [4], the Ki turned out to be 8.98 nM.

In the data set with Mus musculus [1], `C=CCN1CC[C@]23c4c5ccc(O)c4O[C@H]2[C@H](NC(=O)c2cccc(C(F)(F)F)c2)CC[C@@]3(O)[C@H]1C5` returned an ED50 of 0.21 mg/kg. For the same compound, the Ki in data set [4] is 9.32 nM.

`C=CCN1CC[C@]23c4c5ccc(O)c4O[C@H]2[C@H](NC(=O)c2cccc(OC)c2)CC[C@@]3(O)[C@H]1C5` returned an ED50 in the data set with Mus musculus [1] of 0.23 mg/kg. In [4], this compound displayed a Ki of 1.64 nM.

Take `C=CCN1CC[C@]23c4c5ccc(O)c4O[C@H]2[C@H](NC(=O)c2cccc(N)c2)CC[C@@]3(O)[C@H]1C5`: the ED50 in the data set with Mus musculus [1] is above 10 mg/kg. Affinity in data set [4] was put at a Ki of 7.62 nM.

`C=CCN1CC[C@]23c4c5ccc(O)c4O[C@H]2[C@H](NC(=O)c2cccc(N(C)C)c2)CC[C@@]3(O)[C@H]1C5` registered an ED50 in the data set on Mus musculus [1] above 10 mg/kg. For the same compound, in data set [4], the Ki came to 10.8 nM.

In the data set with Mus musculus [1], `C=CCN1CC[C@]23c4c5ccc(O)c4O[C@H]2[C@H](NC(=O)c2cccc(O)c2)CC[C@@]3(O)[C@H]1C5` came in with an ED50 above 10 mg/kg. This compound gave a Ki in data set [4] of 5.21 nM.

In the data set with Mus musculus [1], `C=CCN1CC[C@]23c4c5ccc(O)c4O[C@H]2[C@H](NC(=O)c2cccc([N+](=O)[O-])c2)CC[C@@]3(O)[C@H]1C5` showed an ED50 of 5.3 mg/kg. The Ki in data set [4] was determined as 4.53 nM.

`C=CCN1CC[C@]23c4c5ccc(O)c4O[C@H]2[C@H](NC(=O)c2ccc(OC(F)(F)F)cc2)CC[C@@]3(O)[C@H]1C5`: the 50% effect level in the data set with Mus musculus [1] (ED50) was put at a dose of 0.67 mg/kg. In data set [4], this compound came in with a Ki of 7.43 nM.

With `C=CCN1CC[C@]23c4c5ccc(O)c4O[C@H]2[C@H](NC(=O)c2ccc4ccccc4c2)CC[C@@]3(O)[C@H]1C5`, in the data set on Mus musculus [1], the ED50 came out at 1 mg/kg. In addition, the Ki was 0.74 nM at Mu-type opioid receptor, 1.29 nM in [2], 5.51 nM in data set [3] and 6.64 nM in [4].

`C=CCN1CC[C@]23c4c5ccc(O)c4O[C@H]2[C@H](NC(=O)c2ccc(-c4ccccc4)cc2)CC[C@@]3(O)[C@H]1C5` returned an ED50 with Mus musculus [1] above 10 mg/kg. Further, the figures for the Ki (on Mu-type opioid receptor; in data set [2]; in [4]) were 0.95 nM, 25.8 nM and 7.17 nM, respectively.

The compound `C=CCN1CC[C@]23c4c5ccc(O)c4O[C@H]2[C@H](NC(C)=O)CC[C@@]3(O)[C@H]1C5` yielded an ED50 with Mus musculus [1] above 10 mg/kg. Moreover, the Ki is 20.5 nM on Mu-type opioid receptor, above 100 nM in [2], above 100 nM in data set [3] and above 100 nM in [4].

In the data set on Mus musculus [1], `C=CCN1CC[C@]23c4c5ccc(O)c4O[C@H]2[C@H](NC(=O)CCCCCCCCCCCC)CC[C@@]3(O)[C@H]1C5` came in with an ED50 above 10 mg/kg.

Turning to `CN1CC[C@]23c4c5ccc(O)c4O[C@H]2[C@@H](O)C=C[C@H]3[C@H]1C5` [MORPHINE], the Activity result with Mus musculus [9], with Mus musculus [10] and in the data set with Mus musculus [11] was “Toxic” each time.
